Data set [1] concerns HCT-116. As to the kind of experiment: Cytotoxicity against human HCT116 cells after 72 hrs by trypan blue viable cell count. As to conditions: HCT-116, 72 h.
Data set [2] can be described thus: Cytotoxicity against human H116 cells at 30 ug/disk by disk diffusion method. It is filed as functional. The method in brief: (§1)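 Soft agar colony formation assay with compound applied by disk diffusion; cell lines: murine L1210 leukemia and C38 colon, human HCT-116 colon, H-125 lung, CEM leukemia, normal hematopoietic CFU-GM. Differential cytotoxicity given as zone-unit differential between a solid tumor line and leukemia (ΔSL) or normal cells (ΔSN).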

Data set [3] relates to MC-38. As to the kind of experiment: Cytotoxicity against mouse C38 cells at 30 ug/disk by disk diffusion method. It is filed as functional. The method in brief:
as §1

The subject of data set [4] is L1210. As to the kind of experiment: Cytotoxicity against mouse L1210 cells at 30 ug/disk by disk diffusion method. It is filed as functional. In outline:
as §1

Data set [5] can be described thus: Cytotoxicity against human H125 cells at 30 ug/disk by disk diffusion method. Format: functional. The method in brief: as §1
Another data set deals with MDA-MB-435. The experiment in a line: Cytotoxicity against human MDA-MB-435 cells after 48 hrs by SRB assay. As to conditions: MDA-MB-435, 48 h.
For data set [6], the system named is HCT-116. The experiment in a line: Increase in microtubule density in human HCT116 up to 50 uM. It is filed as functional, cell-based. In outline:
(§2)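 Cell-based screen for disruption of interphase and mitotic microtubules, tested at concentrations up to 50 µM; scored for microtubule density, bundling, circular mitotic spindles, micronucleation and other nuclear changes.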

Data set [7] deals with HCT-116. The experiment in a line: Effect on micronucleation in human HCT116 up to 50 uM. Format: functional, cell-based. The method in brief:
as §2

In data set [8] the test system is HCT-116. As to the kind of experiment: Formation of circular mitotic spindles in human HCT116 up to 50 uM. It is filed as functional, cell-based. The method in brief:
as §2

Data set [9] in a line: Cytotoxicity against human H116 cells at 60 ug/disk by disk diffusion method. Format: functional. In outline:
(§3)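 Disk diffusion soft agar colony formation assay using solid tumor lines (murine colon C38, human colon HCT-116, human lung H125), leukemia lines (murine L1210, human CEM) and normal CFU-GM cells. Results are inhibition zones in zone units. Differential cytotoxicity is the zone difference between solid tumor and leukemia cells (ΔSL) or normal cells (ΔSN).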

The subject of data set [10] is MC-38. As to the kind of experiment: Cytotoxicity against mouse C38 cells at 60 ug/disk by disk diffusion method. Format: functional. The method in brief:
as §3

Data set [11] in a line: Cytotoxicity against human H125 cells at 60 ug/disk by disk diffusion method. Format: functional. In outline:
as §3

Data set [12] concerns L1210. The experiment in a line: Cytotoxicity against mouse L1210 cells at 60 ug/disk by disk diffusion method. It is filed as functional. In outline:
as §3

The nature of data set [13]: Cytotoxicity against human CFU-GM cells at 30 ug/disk by disk diffusion method. Format: cell-based. In outline:
as §1

Active and inactive are the calls of the source. The calls are words filed in the database; no cut-off is given here.

For the compound `C=C1C[C@H](C)C[C@@H]2CC=C[C@@H](C/C=C\C(=O)O[C@H]3C[C@@H](O[C@H]3/C=C/[C@@H]3CC(C)=CCO3)[C@@H](O)[C@@H](O)C1)O2` [FIJIANOLIDE A], the IC50 in the data set on HCT-116 [1] amounted to 9.7 µM; with MDA-MB-435 it was 20.2 µM. In addition, the Activity was found to be 100 Zone units in data set [2], 0 Zone units with MC-38 [3], 150 Zone units in the data set on L1210 [4] and 50 Zone units in data set [5].
Regarding `C=C1C[C@H](C)C[C@@H]2CC=C[C@@H](C/C=C\C(=O)O[C@H]3C[C@@H](O[C@H]3/C=C/[C@@H]3CC(C)=CC(O)O3)[C@@H](O)[C@@H](O)C1)O2` (some centres undefined) [FIJIANOLIDE I], the IC50 in the data set with HCT-116 [1] and in the data set on MDA-MB-435 was more than 50 µM in each case. Moreover, the Activity came out at 0 Zone units in [2], 50 Zone units with MC-38 [3], 0 Zone units in the data set with L1210 [4] and 0 Zone units in data set [5]. Besides, the outcome in the data set with HCT-116 [6], in the data set with HCT-116 [7] and in the data set on HCT-116 [8] was inactive.
`C=C1C[C@H](C)C[C@@H]2CC=C[C@@H](C/C=C\C(=O)O[C@H]3C[C@@H](O[C@H]3/C=C/[C@@H]3C[C@@]4(C)O[C@H]4[C@@H](O)O3)[C@@H](O)[C@@H](O)C1)O2` [FIJIANOLIDE F]: the IC50 in the data set on HCT-116 [1] and in the data set with MDA-MB-435 was more than 50 µM in each case. The outcome in the data set on HCT-116 [6], in the data set on HCT-116 [7] and with HCT-116 [8] was inactive. The Activity in data set [9] came out at 50 Zone units; with MC-38 [10] it was 0 Zone units; in data set [11] it was 100 Zone units; in the data set on L1210 [12] it was 150 Zone units.
In the case of `C=C1C[C@H](C)C[C@@H]2CC=C[C@@H](C/C=C\C(=O)O[C@H]([C@@H](O)/C=C/[C@@H]3C[C@@]4(C)O[C@H]4[C@@H](O)O3)C[C@@H]3O[C@H]3[C@@H](O)C1)O2` [FIJIANOLIDE G], the IC50 worked out at 14.1 µM with HCT-116 [1] and 9.2 µM in the data set on MDA-MB-435. The Activity in data set [2] came out at 200 Zone units; in the data set with MC-38 [3], 350 Zone units; with L1210 [4], 150 Zone units; in [5], 200 Zone units; in [13] it was 100 Zone units. In addition, the result with HCT-116 [6], in the data set on HCT-116 [7] and in the data set with HCT-116 [8] was Active.
